{"source": "ChEMBL document CHEMBL3627607", "about": "“A Novel Pyrazolopyridine with in Vivo Activity in Plasmodium berghei- and Plasmodium falciparum-Infected Mouse Models from Structure-Activity Relationship Studies around the Core of Recently Identified Antimalarial Imidazopyridazines” (J Med Chem, 2015)", "key": {"[1]": {"test_system": "Blood", "experiment": "Drug metabolism in rat blood assessed as metabolite formation from sulfone oxidation on pyridine core and phenyl ring at 20 mg/kg, po and 5 mg/kg, iv by LC-MS/MS analysis", "type": "ADME, organism-based", "conditions": "in vivo", "summary_of_the_method": "(§1)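 Metabolites identified by LC-ESI-MS/MS in blood samples from the rat PK study (oral and intravenous dosing).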"}, "[2]": {"test_system": "Plasmodium falciparum", "experiment": "Antiplasmodial activity against drug sensitive Plasmodium falciparum NF54 infected in human erythrocytes after 48 hrs by [3H]-hypoxanthine incorporation assay", "type": "functional, organism-based"}, "[3]": {"experiment": "Selectivity index, ratio of IC50 for CHO cells to IC50 for multidrug resistant Plasmodium falciparum K1", "type": "toxicity, cell-based", "conditions": "hamster, read-out: Ratio IC50"}, "[4]": {"experiment": "Selectivity index, ratio of IC50 for CHO cells to IC50 for Plasmodium falciparum NF54", "type": "toxicity, cell-based", "conditions": "hamster, read-out: Ratio IC50"}, "[5]": {"experiment": "Selectivity index, ratio of IC50 for African green monkey VERO cells to IC50 for multidrug resistant Plasmodium falciparum K1", "type": "toxicity, cell-based", "conditions": "read-out: Ratio IC50"}, "[6]": {"experiment": "Selectivity index, ratio of IC50 for African green monkey VERO cells to IC50 for Plasmodium falciparum NF54", "type": "toxicity, cell-based", "conditions": "read-out: Ratio IC50"}, "[7]": {"test_system": "Liver microsome", "experiment": "Metabolic stability of the compound in human liver microsomes assessed as compound remaining at 0.1 uM after 30 mins by LC-MS/MS analysis", "type": "ADME", "conditions": "0.5 h"}, "[8]": {"experiment": "Metabolic stability of the compound in mouse liver microsomes assessed as compound remaining at 0.1 uM after 30 mins by LC-MS/MS analysis", "type": "ADME", "conditions": "0.5 h"}, "[9]": {"test_system": "Plasmodium berghei", "experiment": "Antiplasmodial activity against Plasmodium berghei ANKA expressing GFP infected in mouse assessed as reduction of parasitemia level at 50 mg/kg, po qd for 4 days measured on day 4 post last dose by flow cytometric analysis relative to control", "type": "functional", "set-up": "scale not given: the % may be the effect or the level left", "summary_of_the_method": "(§2)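 Mice (n = 3) infected with GFP-transfected P. berghei ANKA. Test agents were suspended in HPMC vehicle (0.5% w/v hydroxypropylmethylcellulose, 0.5% v/v benzyl alcohol, 0.4% v/v Tween 80, 0.9% w/v NaCl in water). Dosed orally at 4, 24, 48 and 72 h post-infection. Parasitemia read by flow cytometry on day 4 (96 h), detection limit 0.1%. Activity = control-minus-treated mean % parasitemia, relative to control.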"}, "[10]": {"test_system": "Plasmodium berghei", "experiment": "Antiplasmodial activity against Plasmodium berghei ANKA expressing GFP infected in mouse assessed as means survival days at 50 mg/kg, po qd for 4 days", "type": "functional", "summary_of_the_method": "(§3)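 Mice (n = 3) infected with GFP-transfected P. berghei ANKA. Compounds dissolved or suspended in HPMC vehicle (0.5% w/v hydroxypropylmethylcellulose, 0.5% v/v benzyl alcohol, 0.4% v/v Tween 80, 0.9% w/v NaCl in water). Dosed orally 4, 24, 48 and 72 h after infection. Parasitemia read by flow cytometry (detection limit 0.1%). Survival recorded as mean survival time in days.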"}, "[11]": {"test_system": "Plasmodium berghei", "experiment": "Antiplasmodial activity against Plasmodium berghei ANKA expressing GFP infected in mouse assessed as mouse cured from disease at 50 mg/kg, po qd for 4 days", "type": "functional, organism-based"}, "[12]": {"test_system": "Plasmodium berghei", "experiment": "Antiplasmodial activity against Plasmodium berghei ANKA expressing GFP infected in mouse assessed as reduction of parasitemia level at 10 mg/kg, po qd for 4 days measured on day 4 post last dose by flow cytometric analysis relative to control", "type": "functional", "set-up": "scale not given: the % may be the effect or the level left", "summary_of_the_method": "as §2"}, "[13]": {"test_system": "Plasmodium berghei", "experiment": "Antiplasmodial activity against Plasmodium berghei ANKA expressing GFP infected in mouse assessed as means survival days at 10 mg/kg, po qd for 4 days", "type": "functional", "summary_of_the_method": "as §3"}, "[14]": {"experiment": "Drug level in mouse blood at 50 mg/kg, po after 4 hrs", "type": "ADME, organism-based", "conditions": "read-out: Drug uptake", "summary_of_the_method": "(§4)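 Snapshot whole-blood levels of parent and its sulfone metabolite at 1, 4 and 24 h after the first 50 mg/kg oral dose. Samples came from the P. berghei-infected efficacy mice, dosed in HPMC suspension vehicle.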"}, "[15]": {"experiment": "Drug level in mouse blood at 50 mg/kg, po after 24 hrs", "type": "ADME, organism-based", "conditions": "blood, read-out: Drug uptake", "summary_of_the_method": "as §4"}, "[16]": {"test_system": "Blood", "experiment": "Drug metabolism in mouse assessed as 5-(3-(Cyclopropylsulfonyl)phenyl)-3-(4-(methylsulfonyl)-phenyl)pyrazolo[1,5-a]pyridine level in blood at 50 mg/kg, po after 1 hr", "type": "ADME, organism-based", "conditions": "in vivo, read-out: Drug metabolism", "summary_of_the_method": "as §4"}, "[17]": {"test_system": "Blood", "experiment": "Drug metabolism in mouse assessed as 5-(3-(Cyclopropylsulfonyl)phenyl)-3-(4-(methylsulfonyl)-phenyl)pyrazolo[1,5-a]pyridine level in blood at 50 mg/kg, po after 24 hrs", "type": "ADME, organism-based", "conditions": "in vivo", "summary_of_the_method": "as §4"}, "[18]": {"test_system": "Rattus norvegicus", "experiment": "Half life in rat at 5 mg/kg, iv", "type": "ADME, organism-based", "conditions": "in vivo"}, "[19]": {"test_system": "Rattus norvegicus", "experiment": "Volume of distribution in rat at 5 mg/kg, iv", "type": "ADME, organism-based", "conditions": "in vivo"}, "[20]": {"experiment": "Half life in rat at 15 mg/kg, po", "type": "ADME, organism-based", "conditions": "in vivo"}, "[21]": {"experiment": "Tmax in Plasmodium falciparum 3D7 infected in non-myelodepleted NOD-SCID IL2Rgammanull mouse engrafted with human erythrocytes at 0.1 mg/kg, po", "type": "ADME, organism-based", "conditions": "in vivo", "summary_of_the_method": "(§5)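 Engrafted NSG (scid IL2Rgc null) mice infected with P. falciparum were given one oral dose per day for four days. Blood was sampled to measure parent and its sulfone metabolite.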"}, "[22]": {"experiment": "AUC (0 to 2 hrs) in Plasmodium falciparum 3D7 infected in non-myelodepleted NOD-SCID IL2Rgammanull mouse engrafted with human erythrocytes at 0.1 mg/kg, po", "type": "ADME, organism-based", "set-up": "time < 2 hr, dose 0.1 mg/kg, route oral", "conditions": "in vivo", "summary_of_the_method": "as §5"}, "[23]": {"experiment": "AUC (0 to 8 hrs) in Plasmodium falciparum 3D7 infected in non-myelodepleted NOD-SCID IL2Rgammanull mouse engrafted with human erythrocytes at 0.5 mg/kg, po", "type": "ADME, organism-based", "set-up": "dose 0.5 mg/kg, time < 8 hr, route oral", "conditions": "in vivo", "summary_of_the_method": "as §5"}, "[24]": {"experiment": "Cmax in Plasmodium falciparum 3D7 infected in non-myelodepleted NOD-SCID IL2Rgammanull mouse engrafted with human erythrocytes at 1.5 mg/kg, po", "type": "ADME, organism-based", "set-up": "dose 1.5 mg/kg, route oral", "conditions": "in vivo", "summary_of_the_method": "as §5"}, "[25]": {"experiment": "Tmax in Plasmodium falciparum 3D7 infected in non-myelodepleted NOD-SCID IL2Rgammanull mouse engrafted with human erythrocytes at 1.5 mg/kg, po", "type": "ADME, organism-based", "conditions": "in vivo", "summary_of_the_method": "(§6)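 Humanized NSG mice infected with P. falciparum received one oral dose per day for 4 consecutive days. Blood was sampled for exposure, with levels of both parent and its main active metabolite measured. Tmax was taken from the blood concentration–time profile after oral dosing.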"}, "[26]": {"experiment": "AUC (0 to 8 hrs) in Plasmodium falciparum 3D7 infected in non-myelodepleted NOD-SCID IL2Rgammanull mouse engrafted with human erythrocytes at 1.5 mg/kg, po", "type": "ADME, organism-based", "set-up": "dose 1.5 mg/kg, time < 8 hr, route oral", "conditions": "in vivo", "summary_of_the_method": "as §5"}, "[27]": {"experiment": "Cmax in Plasmodium falciparum 3D7 infected in non-myelodepleted NOD-SCID IL2Rgammanull mouse engrafted with human erythrocytes at 10 mg/kg, po", "type": "ADME, organism-based", "set-up": "dose 10 mg/kg, route oral", "conditions": "in vivo", "summary_of_the_method": "as §5"}, "[28]": {"experiment": "Cmax in Plasmodium falciparum 3D7 infected in non-myelodepleted NOD-SCID IL2Rgammanull mouse engrafted with human erythrocytes at 30 mg/kg, po", "type": "ADME, organism-based", "set-up": "dose 30 mg/kg, route oral", "conditions": "in vivo", "summary_of_the_method": "as §5"}, "[29]": {"experiment": "Tmax in Plasmodium falciparum 3D7 infected in non-myelodepleted NOD-SCID IL2Rgammanull mouse engrafted with human erythrocytes at 30 mg/kg, po", "type": "ADME, organism-based", "conditions": "in vivo", "summary_of_the_method": "as §6"}, "[30]": {"test_system": "Blood", "experiment": "Drug metabolism in rat blood assessed as 5-(3-(Cyclopropylsulfonyl)phenyl)-3-(4-(methylsulfonyl)-phenyl)pyrazolo[1,5-a]pyridine formation at 20 mg/kg, po and 5 mg/kg, iv by LC-MS/MS analysis", "type": "ADME, organism-based", "conditions": "in vivo", "summary_of_the_method": "as §1"}, "[31]": {"test_system": "Liver microsome", "experiment": "Drug metabolism in rat liver microsomes assessed as 5-(3-(Cyclopropylsulfonyl)phenyl)-3-(4-(methylsulfonyl)-phenyl)pyrazolo[1,5-a]pyridine formation at 10 uM after 1 hr by LC-MS/MS analysis", "type": "ADME", "summary_of_the_method": "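Metabolites identified by LC-ESI-MS/MS after in vitro incubation with rat liver microsomes.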"}, "[32]": {"test_system": "Blood", "experiment": "Drug metabolism in rat blood assessed as metabolite formation from sulfone oxidation on pyrazole at 20 mg/kg, po and 5 mg/kg, iv by LC-MS/MS analysis", "type": "ADME, organism-based", "conditions": "in vivo", "summary_of_the_method": "as §1"}}, "note": "Active and inactive are the calls of the source. The calls are words filed in the database; no cut-off is given here."}
{"compound": "C[S+]([O-])c1ccc(-c2cnn3ccc(-c4cccc(S(=O)(=O)C5CC5)c4)cc23)cc1", "note": "(configuration not stated)", "values": [{"measurement": "Drug metabolism", "setting": "[1]", "result": "metabolite_detected"}, {"measurement": "IC50", "setting": "[2]", "result": 6, "unit": "nM"}, {"measurement": "selectivity ratio", "setting": "[3]", "result": "> 1000"}, {"measurement": "selectivity ratio", "setting": "[4]", "result": "> 1000"}, {"measurement": "selectivity ratio", "setting": "[5]", "result": "> 1000"}, {"measurement": "selectivity ratio", "setting": "[6]", "result": "> 1000"}, {"measurement": "Stability", "setting": "[7]", "result": "Stable"}, {"measurement": "Stability", "setting": "[8]", "result": "Stable"}, {"measurement": "Activity", "setting": "[9]", "result": 99.8, "unit": "%"}, {"measurement": "MSD", "setting": "[10]", "result": ">30", "unit": "days"}, {"measurement": "Activity", "setting": "[11]", "result": "Active"}, {"measurement": "Activity", "setting": "[12]", "result": 99.9, "unit": "%"}, {"measurement": "MSD", "setting": "[13]", "result": 8, "unit": "days"}, {"measurement": "concentration at 4 h", "setting": "[14]", "result": 1780, "unit": "nM"}, {"measurement": "concentration at 24 h", "setting": "[15]", "result": 30, "unit": "nM"}, {"measurement": "concentration", "setting": "[16]", "result": 7900, "unit": "nM"}, {"measurement": "Drug metabolism", "setting": "[17]", "result": 3.1, "unit": "µM"}, {"measurement": "t1/2", "setting": "[18]", "result": 2.7, "unit": "h"}, {"measurement": "Vd", "setting": "[19]", "result": 6.8, "unit": "L/kg"}, {"measurement": "half-life", "setting": "[20]", "result": 1, "unit": "h"}, {"measurement": "Tmax", "setting": "[21]", "result": 0.25, "unit": "h"}, {"measurement": "AUC(0-t) at 2 h", "setting": "[22]", "result": 2.1, "unit": "ng·h/mL"}, {"measurement": "AUC(0-t) at 8 h", "setting": "[23]", "result": 12.1, "unit": "ng·h/mL"}, {"measurement": "Cmax", "setting": "[24]", "result": 30, "unit": "ng/mL"}, {"measurement": "Tmax", "setting": "[25]", "result": 0.5, "unit": "h"}, {"measurement": "AUC(0-t) at 8 h", "setting": "[26]", "result": 40.5, "unit": "ng·h/mL"}, {"measurement": "Cmax", "setting": "[27]", "result": 50, "unit": "ng/mL"}, {"measurement": "Cmax", "setting": "[28]", "result": 226, "unit": "ng/mL"}, {"measurement": "Tmax", "setting": "[29]", "result": 6, "unit": "h"}, {"measurement": "Drug metabolism", "setting": "[30]", "result": "metabolite_detected"}, {"measurement": "Drug metabolism", "setting": "[31]", "result": "metabolite_detected"}, {"measurement": "Drug metabolism", "setting": "[32]", "result": "metabolite_detected"}]}
